Experimental data reported in paper PMC9335275 (Proceedings of the National Academy of Sciences of the …, 2022).
Like-named read-outs stand apart in the source and are kept apart here.

How the values were obtained:
monkeys = details: 12 nmol/kg; cited from earlier work
[1] = system: 3-wk-old FVB/nJ male mice; experiment: Growth; assay type: in vivo, mouse; details: QD 70 nmol/kg SC, 5 wk, n = 6
Outline: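 Wild-type male FVB/nJ mice, 3 wk old, groups of 6, were given SC injections once daily of 70 nmol/kg peptide or vehicle for 5 wk. Total body length was nasoanal plus tail length, measured in anesthetized mice positioned with head extended, nose on a horizontal guideline and tail straight. Length change over the period was compared with the vehicle group.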

[2] = molecular target: T1, NPR-B receptor on NIH3T3 cells (Mus musculus, UniProt Q6VVW5); details: read-out: EC50, reported; literature values; cited from earlier work
T1 sequence (Q6VVW5 23-1047 limits assumed): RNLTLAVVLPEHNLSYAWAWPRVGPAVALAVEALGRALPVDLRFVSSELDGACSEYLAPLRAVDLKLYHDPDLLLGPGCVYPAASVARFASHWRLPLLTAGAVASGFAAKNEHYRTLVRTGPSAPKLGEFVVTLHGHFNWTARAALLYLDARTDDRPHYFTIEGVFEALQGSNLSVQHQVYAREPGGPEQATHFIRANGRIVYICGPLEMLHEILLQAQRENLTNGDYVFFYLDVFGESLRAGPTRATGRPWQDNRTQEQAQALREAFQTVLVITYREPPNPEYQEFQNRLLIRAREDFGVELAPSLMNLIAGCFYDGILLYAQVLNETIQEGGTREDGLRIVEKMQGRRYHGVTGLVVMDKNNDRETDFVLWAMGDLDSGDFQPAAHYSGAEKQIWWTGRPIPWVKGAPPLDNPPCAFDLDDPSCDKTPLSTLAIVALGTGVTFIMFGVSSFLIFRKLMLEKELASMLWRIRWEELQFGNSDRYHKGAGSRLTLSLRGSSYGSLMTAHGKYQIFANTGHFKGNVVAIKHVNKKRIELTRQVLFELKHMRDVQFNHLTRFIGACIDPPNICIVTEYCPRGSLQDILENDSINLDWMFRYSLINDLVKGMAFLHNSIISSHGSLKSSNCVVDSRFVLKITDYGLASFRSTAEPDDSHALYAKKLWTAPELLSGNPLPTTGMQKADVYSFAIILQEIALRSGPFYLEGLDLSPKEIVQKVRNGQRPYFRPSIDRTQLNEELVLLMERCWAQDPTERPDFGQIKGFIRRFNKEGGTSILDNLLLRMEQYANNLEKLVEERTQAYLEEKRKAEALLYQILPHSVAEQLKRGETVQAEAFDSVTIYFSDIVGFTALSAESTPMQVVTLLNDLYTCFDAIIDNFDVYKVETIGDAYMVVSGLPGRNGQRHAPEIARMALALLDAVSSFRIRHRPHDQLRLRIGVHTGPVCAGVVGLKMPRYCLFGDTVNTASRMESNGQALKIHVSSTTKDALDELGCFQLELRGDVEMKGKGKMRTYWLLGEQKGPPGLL

[3] = mice, QD 70-nmol/kg dose; cited from earlier work
[4] = literature value; cited from earlier work
[5] = Body weight of treated mice; assay type: in vivo, mouse; details: 3-wk-old FVB/nJ male mice, various regimens
Outline: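 Wild-type male FVB/nJ mice, 3 wk old, about 15 g. Groups received one of: vehicle, daily SC 70 nmol/kg peptide, or microsphere-conjugated peptide. Conjugate dosing was weekly, biweekly or a single dose, either as constant nmol per mouse or as µmol/kg by body weight. Body weights of treated and untreated animals were followed over the study.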

[6] = monkeys, 12 nmol/kg; cited from earlier work
mice = details: 70 nmol/kg; cited from earlier work
[7] = molecular target: T1, NPR-B receptor on NIH3T3 cells; experiment: 3T3 cell NPR-B guanylate cyclase assay; assay type: cell-based
[8] = In vitro degradation at pH 7.4, 37 °C, HPLC analysis; assay type: physicochemical
children with ACH = details: once daily 15 μg/kg SC; cited from earlier work

SMILES: CC[C@H](C)[C@@H]1NC(=O)[C@H](CCCNC(=N)N)NC(=O)[C@H](CC(=O)O)NC(=O)[C@H](CC(C)C)NC(=O)[C@H](CCCCN)NC(=O)[C@H](CC(C)C)NC(=O)CNC(=O)[C@H](Cc2ccccc2)NC(=O)[C@@H](NC(=O)CNC(=O)[C@H](CCCCN)NC(=O)[C@H](CO)NC(=O)[C@H](CC(C)C)NC(=O)CNC(=O)[C@H](CCCCN)NC(=O)[C@H](CCCCN)NC(=O)[C@H](CC(N)=O)NC(=O)[C@H](C)NC(=O)CNC(=O)[C@H](CCCCN)NC(=O)[C@H](Cc2ccc(O)cc2)NC(=O)[C@H](CCCCN)NC(=O)[C@H](CCCNC(=N)N)NC(=O)[C@H](C)NC(=O)[C@H](CC(N)=O)NC(=O)[C@@H]2CCCN2C(=O)[C@H](Cc2c[nH]cn2)NC(=O)[C@H](CCC(=O)O)NC(=O)[C@H](CCC(N)=O)NC(=O)CNC(=O)[C@@H]2CCCN2)CSSC[C@@H](C(=O)O)NC(=O)CNC(=O)[C@H](CC(C)C)NC(=O)CNC(=O)[C@H](CO)NC(=O)[C@H](CCSC)NC(=O)[C@H](CO)NC(=O)CNC1=O [vosoritide]
- systemic BP or HR (monkeys): no changes in systemic BP or HR
- growth (TBL) exceeding that of the vehicle control group at study end [1]: 100%
- EC50 [2]: 4.9 nM
- Cmax [3]: 200 nM
- Cmax [4]: ~5 nM
- body weights of treated versus untreated mice [5]: no difference
- Cmax [6]: ~10 nM
- blood pressure and heart rate (mice): acute decreases in blood pressure and increases in heart rate within acceptable limits
- EC50 [7]: 11 nM
- degradation t1/2 ([8]; 100 µM, 10 mM sodium phosphate, 0.13 M NaCl, pH 7.4, 37 °C, HPLC): ~170 h
- t1/2 for degradation ([8]; physiological pH and temperature): ≤ 1 wk
- annualized growth velocity (children with ACH): sustained increase in the annualized growth velocity
- side effect profile (children with ACH): mild side effect profile
